Experiment [1] concerns the target T1, human histidine triad nucleotide binding protein 1 (hHint1) (Homo sapiens, UniProt P49773). Description: stopped-flow fluorescence, burst. The class given is biochemical. Particulars: 20 mM HEPES, 1 mM MgCl2, pH 7.2, 25 °C; pre-steady state. The procedure, abridged: (§1)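 Recombinant WT human Hint1 (E. coli BB2, AMP-agarose, desalted) was loaded at 5 μM in one syringe, with substrate in 20 mM HEPES, 1 mM MgCl2, pH 7.2 in the other. Substrate was phosphoramidate (5-60 μM) or acyl adenylate (5-40 μM). Equal volumes were mixed at 25°C. Fluorescence used excitation at 280 nm and a 320 nm cutoff. The burst rate came from a single exponential plus linear term, and Kadenylyl from a nonlinear fit versus [S]. Six experiments were averaged.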

The target in experiment [2] is T1, human histidine triad nucleotide binding protein 1 (hHint1). The experiment is described as follows: stopped-flow fluorescence, burst. The class given is biochemical. The note with it: 20 mM HEPES, 1 mM MgCl2, pH 7.2, 25 °C; pre-steady state. The procedure, abridged: as §1
The source holds these as a separate data set.

For experiment [3] the target is unchanged. Description: stopped-flow catalytic trapping with TpAd. The class given is biochemical. The procedure, abridged:
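Wild-type human Hint1, expressed in E. coli hinT-disrupted strain BB2 and purified on AMP-agarose, at 5 μM in one stopped-flow syringe. It was pre-incubated 10 min with the test compound (0-5000 μM) and then mixed with the tryptamine-releasing phosphoramidate substrate (40 μM). Indole fluorescence was read with excitation at 280 nm through a 320 nm cutoff filter. Test-compound absorbance was kept within 5%.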

For experiment [4] the target is unchanged. Description: tryptophan fluorescence titration.

The term Ki denotes a dissociation constant, usually derived from enzyme kinetics or from competition with a known ligand. Read a high Ki as a looser hold on the target. In general, Kd refers to the constant that tells how readily two partners part at equilibrium. Lower therefore signals a tighter complex.

T1 sequence (P49773 2-126): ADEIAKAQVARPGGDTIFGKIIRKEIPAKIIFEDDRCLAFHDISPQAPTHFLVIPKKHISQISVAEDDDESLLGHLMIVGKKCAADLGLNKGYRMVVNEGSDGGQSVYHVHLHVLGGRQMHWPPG

On to `Nc1ncnc2c1ncn2[C@@H]1O[C@H](COP(=O)(O)OC(=O)CCc2c[nH]c3ccccc23)[C@@H](O)[C@H]1O` [AIPA], for which the “K^adenylyl” value in experiment [1] was found to be 5 ± 1 µM.
Turning to `Nc1ncnc2c1ncn2[C@@H]1O[C@H](COP(=O)(O)NCCc2c[nH]c3ccccc23)[C@@H](O)[C@H]1O` [TpAd], in experiment [2], the “K^adenylyl” value amounted to 13 ± 2 µM.
`Nc1ncnc2c1ncn2[C@@H]1O[C@H](COP(=O)(O)O)[C@@H](O)[C@H]1O` [AMP]: the Ki in experiment [3] was roughly 200 µM. In experiment [4], this compound gave a Kd of 200 µM.

For the origin of these results see article PMC3835729 (Biochemistry, 2013).
